Measurements reported in ChEMBL document CHEMBL4177758, “Rational Drug Design of Topically Administered Caspase 1 Inhibitors for the Treatment of Inflammatory Acne” (J Med Chem, 2018).
pIC50: −log10 of the molar value. Values after ≈ are worked out from the molar mass of the structure shown. Active and inactive are the calls of the source. The calls are words filed in the database; no cut-off is given here.

Key:
Caspase-1 [1] = molecular target: T1, Caspase-1 (Homo sapiens, UniProt P29466); assay: Inhibition of human recombinant caspase-1 using AC-WEHD-AMC as substrate at Km after 20 mins by fluorescence assay; conditions: for pIC50: read-out: IC50; for IC50: read-out: pIC50 (converted)
T1 sequence (P29466 whole entry): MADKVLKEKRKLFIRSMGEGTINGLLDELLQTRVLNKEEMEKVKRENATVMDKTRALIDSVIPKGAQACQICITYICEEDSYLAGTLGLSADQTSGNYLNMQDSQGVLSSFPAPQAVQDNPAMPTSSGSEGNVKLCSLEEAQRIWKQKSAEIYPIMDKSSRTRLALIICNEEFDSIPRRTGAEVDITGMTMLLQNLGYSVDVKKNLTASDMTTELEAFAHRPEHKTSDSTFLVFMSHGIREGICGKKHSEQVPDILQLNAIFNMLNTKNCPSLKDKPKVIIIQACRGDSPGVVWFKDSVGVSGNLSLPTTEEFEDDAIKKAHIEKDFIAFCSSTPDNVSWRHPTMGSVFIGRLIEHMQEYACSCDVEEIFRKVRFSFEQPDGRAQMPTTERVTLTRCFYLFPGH

Caspase-1 [2] = molecular target: T1, Caspase-1; assay: Inhibition of human recombinant caspase-1 using AC-WEHD-AMC as substrate at 20 times Km after 20 mins by fluorescence assay
Summary of the method: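 Human recombinant caspase-1 in pH 7.4 HEPES buffer (100 mM NaCl, 0.1% CHAPS, 1 mM EDTA, 10% glycerol, 10 mM DTT) with Ac-WEHD-AMC at 200 μM final. Compounds tested at 10 000–0.04 nM in 1% DMSO. Enzyme level is set to convert under 20% of substrate in 20 min at room temperature. Free AMC read at ex 340/em 450 nm; IC50 from a four-parameter logistic fit.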

[3] = Lipophilicity, log D of the compound at pH 6.5 by chromatographic method; type: physicochemical; conditions: buffer
Summary of the method: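 Chromatographic lipophilicity at pH 6.5, converted to ChromLogD = CHI × 0.0857 − 2.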

[4] = Solubility of the compound in PG/EtOH solution; type: physicochemical
[5] = Aqueous solubility of the compound in pH 7.4 buffered water after 24 hrs; type: physicochemical
Summary of the method: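 Semi-thermodynamic protocol: a mixture made from a 10 mM DMSO stock is diluted into pH 7.4 buffered water and stirred 24 h before the concentration is measured.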

Caspase-1 [6] = molecular target: T1, Caspase-1; assay: Inhibition of caspase-1 in human THP1 cells assessed as decrease in LPS-induced IL-1beta secretion after overnight incubation by sandwich immunoassay; type: cell-based
Caspase-1 (Homo sapiens) [7] = molecular target: T2, Caspase-1 (Homo sapiens) (UniProt P29466); assay: Reversible inhibition of human recombinant caspase-1 using AC-WEHD-AMC as substrate at 10 times IC50 preincubated for 1 hr followed by 100 fold dilution with substrate measured for 2 hrs by fluorescence assay
T2 sequence (whole entry): T1 sequence (P29466 whole entry)
Summary of the method: (§1)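 Jump dilution using the caspase-1 assay reagents. A 100X enzyme solution is preincubated 1 h with inhibitor at its IC90 (1% DMSO), then diluted 100-fold into Ac-WEHD-AMC at Km. AMC formation is recorded continuously for 2 h. The progress-curve slope is normalized to the DMSO control: about 90% indicates reversible, about 10% pseudo-irreversible.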

[8] = Chemical stability in 96% ethanol assessed as parent compound recovery at 23 degC after 3 months; type: physicochemical; conditions: read-out: Drug recovery
Summary of the method: (§2)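 Compounds bearing the aspartyl aldehyde warhead are held in 96% ethanol at 23 °C and assayed as percent of parent compound recovered. Readings taken after 4 weeks are projected to 12 weeks with best-fit kinetic-order equations. Tautomers and potential stereoisomers are counted as parent.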

[9] = Intrinsic clearance in human epidermal keratinocyte S9 fraction assessed per mg of protein; type: ADME
[10] = Intrinsic clearance in NHEK cells assessed per 10^6 cells; type: ADME, cell-based; conditions: human
Caspase-1 (Homo sapiens) [11] = molecular target: T2, Caspase-1 (Homo sapiens); assay: Pseudoirreversible inhibition of human recombinant caspase-1 using AC-WEHD-AMC as substrate at 10 times IC50 preincubated for 1 hr followed by 100 fold dilution with substrate measured for 2 hrs by fluorescence assay; summary of the method: as §1
[12] = Phototoxicity in NHEK assessed as decrease in cell viability after 24 hrs in presence of UV light by neutral red uptake assay; conditions: human
Summary of the method: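 Keratinocyte neutral red uptake assay adapted from the OECD 432 3T3 NRU test. Cells are irradiated with a simulated daily UV dose of 6 J/cm², and viability is read after 24 h exposure to compound.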

[13] = Chemical stability in 96% ethanol assessed as parent compound recovery at 23 degC after 84 days; type: physicochemical; conditions: read-out: Drug recovery; summary of the method: as §2

Row | Structure (SMILES) | pIC50 (Caspase-1 [2]) | chromatographic logD [3] | solubility at 24 h [5] | pIC50 (Caspase-1 [6]) | IC50 (Caspase-1 [1]) | other results
1 | CC(C(=O)N[C@H]1CC(=O)OC1O)n1c(=O)c(NC(=O)c2ccc(Nc3cnc4ccccc4n3)cc2)cn(C)c1=O (some centres undefined) | 7.50 | 1.9 | 96 µM (≈ 53.7 µg/mL) | 7.32 |  | pIC50 (Caspase-1 [1]): 8.25; solubility [4]: 0.89 mM (≈ 498 µg/mL)
2 | CC(C)N(NC(=O)c1nccc2ccccc12)C(=O)[C@@H]1CCCC[C@H]1C(=O)N[C@H]1CC(=O)OC1O (some centres undefined) |  |  |  |  |  | reversible inhibition call (jump dilution) (Caspase-1 (Homo sapiens) [7]): Active
3 | CCC(C(=O)N[C@H]1CC(=O)OC1O)n1c(=O)c(NC(=O)c2ccc(Nc3ccc4ccccc4c3)cc2C)cn(C(C)C)c1=O (some centres undefined) |  | 4 |  | 7.12 |  | remaining at 2191.5 h [8]: 72%
4 | O=C1C[C@H](NC(=O)[C@@H]2C[C@@H]3CN2C(=O)[C@@H](NC(=O)c2ccc4ccccc4c2)CCCCO3)C(O)O1 (some centres undefined) | < 5.00 |  |  |  | 5010 nM | 
5 | CC(C)n1cc(NC(=O)c2ccc(Nc3ccc4ccccc4c3)cc2)c(=O)n(C2(C(=O)N[C@H]3CC(=O)OC3O)CC2)c1=O (some centres undefined) |  | 3.5 | 66 µM (≈ 39.4 µg/mL) | 7.64 |  | solubility [4]: 31 mM (≈ 18500 µg/mL); remaining at 2191.5 h [8]: 99%; CL [9]: < 0.82 uL/min/mg protein; CL [10]: 2.1 uL/min/10^6 cells
6 | CC(C)[C@H](NC(=O)[C@H](Cc1ccc(O)cc1)NC(=O)OCc1ccccc1)C(=O)N[C@@H](C)C(=O)N[C@@H](CC(=O)O)C(=O)CF |  |  |  |  |  | pseudo-irreversible inhibition (qualitative call) (Caspase-1 (Homo sapiens) [11]): Active
7 | CC(C)N(NC(=O)c1ccc2ccccc2c1)C(=O)C1CCCC[C@H]1C(=O)N[C@H]1CC(=O)OC1O (some centres undefined) | 5.00 to 5.80 |  |  |  | 251 to 10000 nM | 
8 | CC(C)[C@H](NC(=O)c1ccc2ccccc2c1)C(=O)N1C2CCC(O)(CC2)C1C(=O)N[C@H]1CC(=O)OC1O (some centres undefined) | 7.00 |  |  |  | 15.8 nM | 
9 | CC(C)n1cc(NC(=O)c2ccc(Nc3cnc4ccccc4n3)cc2)c(=O)n(C(C)C(=O)N[C@H]2CC(=O)OC2O)c1=O (some centres undefined) |  | 2.4 | 86 µM (≈ 50.5 µg/mL) | 7.30 |  | pIC50 (Caspase-1 [1]): 8.25; solubility [4]: 11 mM (≈ 6460 µg/mL)
10 | C[C@@H](C(=O)N[C@H]1CC(=O)OC1O)N1C(=O)C[C@H](NC(=O)c2ccc3ccccc3c2)C1=O (some centres undefined) |  |  |  |  |  | pseudo-irreversible inhibition (qualitative call) (Caspase-1 (Homo sapiens) [11]): Active
11 | CCC(C(=O)N[C@H]1CC(=O)OC1O)n1c(=O)c(NC(=O)c2ncc(Nc3ccc4ccccc4c3)cc2C)cn(C(C)C)c1=O (some centres undefined) |  | 4.5 | 2 µM (≈ 1.23 µg/mL) | 6.70 |  | solubility [4]: 49 mM (≈ 30100 µg/mL); remaining at 2191.5 h [8]: 100%; CL [9]: 2 uL/min/mg protein; CL [10]: 7.7 uL/min/10^6 cells; Activity [12]: Toxic
12 | CC(C)N(NC(=O)c1ccc2ccccc2c1)C(=O)C1CCC[C@H]1C(=O)N[C@H]1CC(=O)OC1O (some centres undefined) | 5.00 to 5.80 |  |  |  | 251 to 10000 nM | 
13 | CCC(C(=O)N[C@H]1CC(=O)OC(O)C1)n1c(=O)c(NC(=O)c2ccc(Nc3ccc4ccccc4c3)cc2C)cn(C(C)C)c1=O (some centres undefined) |  | 3.8 | 42 µM (≈ 26.4 µg/mL) | 6.68 |  | remaining at 2191.5 h [8]: 84%; CL [9]: 2.9 uL/min/mg protein; CL [10]: 13 uL/min/10^6 cells
14 | CC(C)n1cc(NC(=O)c2ccc(Nc3cnc4ccccc4n3)cc2)c(=O)n(CC(=O)N[C@H]2CC(=O)OC2O)c1=O (some centres undefined) |  | 2.3 | 8.3 µM (≈ 4.76 µg/mL) | 7.28 |  | pIC50 (Caspase-1 [1]): 8.52; solubility [4]: 5.2 mM (≈ 2980 µg/mL)
15 | C[C@@H](C(=O)N[C@H]1CC(=O)OC1O)N1C(=O)NC(NC(=O)c2ccc3ccccc3c2)C1=O (some centres undefined) | 5.00 to 5.90 |  |  |  | 1000 to 10000 nM | 
16 | CC(C)N(NC(=O)c1ccc2ccccc2c1)C(=O)[C@@H]1CCCC[C@H]1C(=O)N[C@H]1CC(=O)OC1O (some centres undefined) |  |  |  |  |  | reversible inhibition call (jump dilution) (Caspase-1 (Homo sapiens) [7]): Active
17 | Cc1cc(Nc2ccc3ccccc3c2)ccc1C(=O)Nc1cn(C(C)C)c(=O)n(CC(=O)N[C@H]2CC(=O)OC2O)c1=O (some centres undefined) |  | 3.5 | 72 µM (≈ 42.2 µg/mL) | 7.18 |  | solubility [4]: 51 mM (≈ 29900 µg/mL); remaining at 2191.5 h [8]: 85%; CL [10]: 3.9 uL/min/10^6 cells
18 | C[C@@H](C(=O)N[C@H]1CC(=O)OC1O)N1C(=O)CCC(NC(=O)c2ccc3ccccc3c2)C1=O (some centres undefined) | 5.00 to 5.90 |  |  |  | 1000 to 10000 nM | 
19 | CC(C)N(NC(=O)c1cccc(Oc2ccccc2)c1)C(=O)[C@@H]1CCCC[C@H]1C(=O)N[C@H]1CC(=O)OC1O (some centres undefined) |  |  |  |  |  | reversible inhibition call (jump dilution) (Caspase-1 (Homo sapiens) [7]): Active
20 | Cc1cnc(Nc2ccc(C(=O)Nc3cn(C)c(=O)n(C(C)C(=O)N[C@H]4CC(=O)OC4O)c3=O)cc2)cn1 (some centres undefined) |  |  |  |  | 39.8 nM | 
21 | CC(C)n1cc(NC(=O)c2ccc(Nc3cnc4ccccc4n3)cc2)c(=O)n(C2(C(=O)N[C@H]3CC(=O)OC3O)CC2)c1=O (some centres undefined) |  | 2.4 | 87 µM (≈ 52.2 µg/mL) | 7.57 |  | pIC50 (Caspase-1 [1]): 8.33; solubility [4]: 25 mM (≈ 15000 µg/mL)
22 | C[C@@H](C(=O)N[C@H]1CC(=O)OC1O)N1C(=O)CC(NC(=O)c2ccc3ccccc3c2)C1=O (some centres undefined) | 5.00 to 5.90 |  |  |  | 1000 to 10000 nM | 
23 | CC(C(=O)N[C@H]1CC(=O)OC1O)n1c(=O)c(NC(=O)c2ccc3ccccc3c2)cn(C)c1=O (some centres undefined) | 5.10 |  |  |  | 501 nM | reversible inhibition call (jump dilution) (Caspase-1 (Homo sapiens) [7]): Active
24 | Cc1cc(Nc2ccc3ccccc3c2)ccc1C(=O)Nc1cn(C(C)C)c(=O)n(C2(C(=O)N[C@H]3CC(=O)OC(O)C3)CC2)c1=O (some centres undefined) |  | 3.4 | 63 µM (≈ 39.4 µg/mL) | 6.44 |  | remaining at 2016 h [13]: 88%; CL [9]: 3.5 uL/min/mg protein; Activity [12]: Non-Toxic
25 | C[C@@H](C(=O)N[C@H]1CC(=O)O[C@@H]1O)N1C(=O)CCC(NC(=O)c2ccc3ccccc3c2)C1=O (some centres undefined) |  |  |  |  |  | pseudo-irreversible inhibition (qualitative call) (Caspase-1 (Homo sapiens) [11]): Active
26 | CC(C)n1cc(NC(=O)c2ccc(Nc3ccc4ccccc4c3)cc2)c(=O)n(CC(=O)N[C@H]2CC(=O)OC2O)c1=O (some centres undefined) |  | 3.2 | 52 µM (≈ 29.7 µg/mL) | 6.85 |  | pIC50 (Caspase-1 [1]): 7.68; solubility [4]: 36 mM (≈ 20600 µg/mL); remaining at 2191.5 h [8]: 82%; CL [9]: < 0.82 uL/min/mg protein; Activity [12]: Toxic
27 | CC(C)N(NC(=O)c1ccc2ccccc2c1)C(=O)C1CNC[C@H]1C(=O)N[C@H]1CC(=O)OC1O (some centres undefined) | 5.00 to 5.80 |  |  |  | 251 to 10000 nM | 
28 | O=C1C[C@H](NC(=O)[C@@H]2CC[C@@H]3CCCC[C@H](NC(=O)c4nccc5ccccc45)C(=O)N32)C(O)O1 (some centres undefined) |  |  |  |  |  | pseudo-irreversible inhibition (qualitative call) (Caspase-1 (Homo sapiens) [11]): Active
29 | CC(C)[C@H](NC(=O)c1ccc2ccccc2c1)c1ccc(C(=O)N[C@H]2CC(=O)OC2O)cn1 (some centres undefined) | < 5.00 |  |  |  | 1260 nM | 
